System: Hepatitis C virus
Test: Antiviral activity against Hepatitis C virus subtype 1b expressing NS3 T54A mutant infected in HuH7 cells after 48 hrs by luciferase reporter assay
Format: functional, organism-based, Hepacivirus hominis
Conditions: genotype 1b, Huh-7, 48 h
How it was run: (§1)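 Genotype 1b con1 subgenomic bicistronic replicon (clone ET) with luciferase reporter and adaptive mutations E1202G, T1280I, K1846T, carrying site-directed NS3 single or double mutations. 10 μg wild-type or mutant replicon RNA electroporated into Huh7-lunet cells, seeded 4,000 cells/well over a nine-point inhibitor dilution series, 48 h at 37°C, 5% CO2, then luminescence read. EC50 taken as median of individual experiments; fold change relative to parental replicon EC50.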

| Structure (SMILES) | EC50 |
| --- | --- |
| CC(C)(C)NC(=O)N[C@H](C(=O)N1C[C@H]2[C@@H]([C@H]1C(=O)NC(CC1CCC1)C(=O)C(N)=O)C2(C)C)C(C)(C)C (stereo not given in full) [BOCEPREVIR] | 268 nM |

System: Hepatitis C virus
Test: Ratio of EC50 for Hepatitis C virus subtype 1b expressing NS3 Q80R and D168A mutant to EC50 for Hepatitis C virus subtype 1b expressing WT NS3 infected in HuH7 cells after 48 hrs by luciferase reporter assay
Format: functional, Hepacivirus hominis, genotype 1b, Huh-7
Conditions: not given
How it was run: (§2)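 Transient replicon assay: site-directed single or multiple NS3 mutations engineered into genotype 1b (con1, clone ET) subgenomic bicistronic replicon with luciferase reporter and adaptive mutations E1202G, T1280I, K1846T. Huh7-lunet cells electroporated with 10 μg wild-type or mutant replicon RNA, seeded 4,000 cells/well with nine-point inhibitor dilution; 48 h, 37°C, 5% CO2; luminescence read-out. EC50 as median of individual experiments; fold change versus parental replicon EC50.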

| Structure (SMILES) | Ratio EC50 |
| --- | --- |
| CC(C)(C)NC(=O)N[C@H](C(=O)N1C[C@H]2[C@@H]([C@H]1C(=O)NC(CC1CCC1)C(=O)C(N)=O)C2(C)C)C(C)(C)C (stereo not given in full) [BOCEPREVIR] | 0.5 |

System: Hepatitis C virus
Test: Antiviral activity against Hepatitis C virus subtype 1b expressing NS3 Q80R and R155K mutant infected in HuH7 cells after 48 hrs by luciferase reporter assay
Format: functional, organism-based, Hepacivirus hominis
Conditions: genotype 1b, Huh-7, 48 h
How it was run: as §1

| Structure (SMILES) | EC50 |
| --- | --- |
| CC(C)(C)NC(=O)N[C@H](C(=O)N1C[C@H]2[C@@H]([C@H]1C(=O)NC(CC1CCC1)C(=O)C(N)=O)C2(C)C)C(C)(C)C (stereo not given in full) [BOCEPREVIR] | 680 nM |

System: Hepatitis C virus
Test: Ratio of EC50 for Hepatitis C virus subtype 1b expressing NS3 Q80R and R155K mutant to EC50 for Hepatitis C virus subtype 1b expressing WT NS3 infected in HuH7 cells after 48 hrs by luciferase reporter assay
Format: functional, Hepacivirus hominis, genotype 1b, Huh-7
Conditions: not given
How it was run: as §2

| Structure (SMILES) | Ratio EC50 |
| --- | --- |
| CC(C)(C)NC(=O)N[C@H](C(=O)N1C[C@H]2[C@@H]([C@H]1C(=O)NC(CC1CCC1)C(=O)C(N)=O)C2(C)C)C(C)(C)C (stereo not given in full) [BOCEPREVIR] | 2.7 |

System: Hepatitis C virus
Test: Antiviral activity against Hepatitis C virus subtype 1b expressing NS3 D168N mutant infected in HuH7 cells after 48 hrs by luciferase reporter assay
Format: functional, organism-based, Hepacivirus hominis
Conditions: genotype 1b, Huh-7, 48 h
How it was run: as §1

| Structure (SMILES) | EC50 |
| --- | --- |
| CC(C)(C)NC(=O)N[C@H](C(=O)N1C[C@H]2[C@@H]([C@H]1C(=O)NC(CC1CCC1)C(=O)C(N)=O)C2(C)C)C(C)(C)C (stereo not given in full) [BOCEPREVIR] | 101 nM |

System: Hepatitis C virus
Test: Antiviral activity against Hepatitis C virus subtype 1b expressing NS3 V36L mutant infected in HuH7 cells after 48 hrs by luciferase reporter assay
Format: functional, organism-based, Hepacivirus hominis
Conditions: genotype 1b, Huh-7, 48 h
How it was run: as §1

| Structure (SMILES) | EC50 |
| --- | --- |
| CC(C)(C)NC(=O)N[C@H](C(=O)N1C[C@H]2[C@@H]([C@H]1C(=O)NC(CC1CCC1)C(=O)C(N)=O)C2(C)C)C(C)(C)C (stereo not given in full) [BOCEPREVIR] | 110 nM |

System: Hepatitis C virus
Test: Ratio of EC50 for Hepatitis C virus subtype 1b expressing NS3 D168A mutant to EC50 for Hepatitis C virus subtype 1b expressing WT NS3 infected in HuH7 cells after 48 hrs by luciferase reporter assay
Format: functional, Hepacivirus hominis, genotype 1b, Huh-7
Conditions: not given
How it was run: as §1

| Structure (SMILES) | Ratio EC50 |
| --- | --- |
| CC(C)(C)NC(=O)N[C@H](C(=O)N1C[C@H]2[C@@H]([C@H]1C(=O)NC(CC1CCC1)C(=O)C(N)=O)C2(C)C)C(C)(C)C (stereo not given in full) [BOCEPREVIR] | 0.7 |

System: Hepatitis C virus
Test: Ratio of EC50 for Hepatitis C virus subtype 1b expressing NS3 R155K mutant to EC50 for Hepatitis C virus subtype 1b expressing WT NS3 infected in HuH7 cells after 48 hrs by luciferase reporter assay
Format: functional, Hepacivirus hominis, genotype 1b, Huh-7
Conditions: not given
How it was run: as §2

| Structure (SMILES) | Ratio EC50 |
| --- | --- |
| CC(C)(C)NC(=O)N[C@H](C(=O)N1C[C@H]2[C@@H]([C@H]1C(=O)NC(CC1CCC1)C(=O)C(N)=O)C2(C)C)C(C)(C)C (stereo not given in full) [BOCEPREVIR] | 4.7 |

System: Hepatitis C virus
Test: Ratio of EC50 for Hepatitis C virus subtype 1b expressing NS3 D168H mutant to EC50 for Hepatitis C virus subtype 1b expressing WT NS3 infected in HuH7 cells after 48 hrs by luciferase reporter assay
Format: functional, Hepacivirus hominis, genotype 1b, Huh-7
Conditions: not given
How it was run: as §2

| Structure (SMILES) | Ratio EC50 |
| --- | --- |
| CC(C)(C)NC(=O)N[C@H](C(=O)N1C[C@H]2[C@@H]([C@H]1C(=O)NC(CC1CCC1)C(=O)C(N)=O)C2(C)C)C(C)(C)C (stereo not given in full) [BOCEPREVIR] | 0.7 |

System: Hepatitis C virus
Test: Ratio of EC50 for Hepatitis C virus subtype 1b expressing NS3 R109K mutant to EC50 for Hepatitis C virus subtype 1b expressing WT NS3 infected in HuH7 cells after 48 hrs by luciferase reporter assay
Format: functional, Hepacivirus hominis, genotype 1b, Huh-7
Conditions: not given
How it was run: as §2

| Structure (SMILES) | Ratio EC50 |
| --- | --- |
| CC(C)(C)NC(=O)N[C@H](C(=O)N1C[C@H]2[C@@H]([C@H]1C(=O)NC(CC1CCC1)C(=O)C(N)=O)C2(C)C)C(C)(C)C (stereo not given in full) [BOCEPREVIR] | 1 |

System: Hepatitis C virus
Test: Ratio of EC50 for Hepatitis C virus subtype 1b expressing NS3 V36L mutant to EC50 for Hepatitis C virus subtype 1b expressing WT NS3 infected in HuH7 cells after 48 hrs by luciferase reporter assay
Format: functional, Hepacivirus hominis, genotype 1b, Huh-7
Conditions: not given
How it was run: as §2

| Structure (SMILES) | Ratio EC50 |
| --- | --- |
| CC(C)(C)NC(=O)N[C@H](C(=O)N1C[C@H]2[C@@H]([C@H]1C(=O)NC(CC1CCC1)C(=O)C(N)=O)C2(C)C)C(C)(C)C (stereo not given in full) [BOCEPREVIR] | 1.6 |

System: Hepatitis C virus
Test: Antiviral activity against Hepatitis C virus subtype 1b expressing NS3 S138T mutant infected in HuH7 cells after 48 hrs by luciferase reporter assay
Format: functional, organism-based, Hepacivirus hominis
Conditions: genotype 1b, Huh-7, 48 h
How it was run: as §1

| Structure (SMILES) | EC50 |
| --- | --- |
| CC(C)(C)NC(=O)N[C@H](C(=O)N1C[C@H]2[C@@H]([C@H]1C(=O)NC(CC1CCC1)C(=O)C(N)=O)C2(C)C)C(C)(C)C (stereo not given in full) [BOCEPREVIR] | 16 nM |

System: Hepatitis C virus
Test: Antiviral activity against Hepatitis C virus subtype 1b expressing NS3 Q80H and D168E mutant infected in HuH7 cells after 48 hrs by luciferase reporter assay
Format: functional, organism-based, Hepacivirus hominis
Conditions: genotype 1b, Huh-7, 48 h
How it was run: as §1

| Structure (SMILES) | EC50 |
| --- | --- |
| CC(C)(C)NC(=O)N[C@H](C(=O)N1C[C@H]2[C@@H]([C@H]1C(=O)NC(CC1CCC1)C(=O)C(N)=O)C2(C)C)C(C)(C)C (stereo not given in full) [BOCEPREVIR] | 20 nM |

System: Hepatitis C virus
Test: Antiviral activity against Hepatitis C virus subtype 1b expressing NS3 F43S mutant infected in HuH7 cells after 48 hrs by luciferase reporter assay
Format: functional, organism-based, Hepacivirus hominis
Conditions: genotype 1b, Huh-7, 48 h
How it was run: as §1

| Structure (SMILES) | EC50 |
| --- | --- |
| CC(C)(C)NC(=O)N[C@H](C(=O)N1C[C@H]2[C@@H]([C@H]1C(=O)NC(CC1CCC1)C(=O)C(N)=O)C2(C)C)C(C)(C)C (stereo not given in full) [BOCEPREVIR] | 333 nM |

System: Hepatitis C virus
Test: Antiviral activity against Hepatitis C virus subtype 1b expressing NS3 Q80H mutant infected in HuH7 cells after 48 hrs by luciferase reporter assay
Format: functional, organism-based, Hepacivirus hominis
Conditions: genotype 1b, Huh-7, 48 h
How it was run: as §1

| Structure (SMILES) | EC50 |
| --- | --- |
| CC(C)(C)NC(=O)N[C@H](C(=O)N1C[C@H]2[C@@H]([C@H]1C(=O)NC(CC1CCC1)C(=O)C(N)=O)C2(C)C)C(C)(C)C (stereo not given in full) [BOCEPREVIR] | 78 nM |

Reference: ChEMBL document CHEMBL1671684, “In vitro resistance profile of the hepatitis C virus NS3/4A protease inhibitor TMC435” (Antimicrob Agents Chemother, 2010)
